What was measured:
Settings in all cases: in vivo
Canis familiaris [1] = test: Tmax as total radioactivity in male beagle dog plasma at 10 mg/kg, po administered as single dose by LC-MS/MS analysis; assay type: ADME, organism-based, Canis lupus familiaris; set-up: dose 10 mg/kg, dosed compound name [14C]lixivaptan, route oral
How it was run: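 Male beagles given 10 mg/kg [14C]drug oral suspension; jugular K2EDTA blood at 0.25-168 h. Parent by validated LC-MS/MS, total radioactivity by LSC; Tmax observed; t1/2 = 0.693/kel from terminal log-linear regression.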

Canis familiaris [2] = test: Cmax as total radioactivity in male beagle dog plasma at 10 mg/kg, po administered as single dose by LC-MS/MS analysis; assay type: ADME, organism-based, Canis lupus familiaris; set-up: dose 10 mg/kg, dosed compound name [14C]lixivaptan, route oral
How it was run: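 Four male beagles were fasted 18 h and gavaged once with 10 mg/kg (2 ml/kg) [14C]lixivaptan as a 5.0 mg/ml water/pluronic F68 suspension. Jugular K2EDTA blood was sampled from 0.25 to 168 h. Plasma total radioactivity was counted by LSC as ng-equiv/ml and lixivaptan by validated LC-MS/MS. Noncompartmental Cmax, t1/2 and trapezoidal AUC were derived.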

[3] = Drug recovery in bile of bile duct-cannulated female Sprague-Dawley rat at 10 mg/kg, po administered as single dose via gavage measured 0 to 48 hrs by liquid scintillation counting; assay type: ADME, organism-based; set-up: dose 10 mg/kg, dosed compound name [14C]lixivaptan, route oral
How it was run: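 Bile-duct cannulated SD rats (n=5) got single gavage of [14C]drug 10 mg/kg as pluronic F68/water suspension. Bile collected on wet ice at 0-4, 4-8, 8-24, 24-48 h; drinking water supplemented with bile salts and electrolytes. Duplicate aliquots counted by liquid scintillation; expressed as % of dose.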

Homo sapiens [4] = test: Drug level in human plasma at 100 mg, po administered as single dose measured after 4 hrs by liquid scintillation counting; assay type: ADME, organism-based; set-up: dosed compound name [14C]lixivaptan
How it was run: (§1)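 Healthy male volunteers fasted ≥10 h, given single oral 100 mg (200 µCi) [14C]drug as two 50-mg capsules with 250 ml water. Plasma (from ~50 ml blood) at 0.5, 2, 4, 8, 12, 24, 36 h, profiled per subject. Acetonitrile extraction, C18 radio-HPLC with 0.2% formic acid acetonitrile/water gradient, on-line radioactivity detection as % plasma radioactivity; ng-equiv/ml from % × total radioactivity.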

Homo sapiens [5] = test: Drug level in human plasma at 100 mg, po administered as single dose measured after 12 hrs by liquid scintillation counting; assay type: ADME, organism-based; set-up: dosed compound name [14C]lixivaptan; how it was run: as §1

Cc1ccc(F)cc1[14C](=O)Nc1ccc(C(=O)N2Cc3cccn3Cc3ccccc32)c(Cl)c1
Tmax (Canis familiaris [1]): 1.8 h | Cmax (Canis familiaris [2]): 3570 ngequiv/ml | Radiolabel recovery [3]: 70.5% | Compound recovery (Homo sapiens [4]): 8% | Compound recovery (Homo sapiens [5]): 5.6%

Source: ChEMBL document CHEMBL3525987, “Assessment of exposure of metabolites in preclinical species and humans at steady state from the single-dose radiolabeled absorption, distribution, metabolism, and excretion studies: a case study” (Drug Metab Dispos, 2012)
